Two compounds from ChEMBL document CHEMBL4043283, “Discovery and Preclinical Development of IIIM-290, an Orally Active Potent Cyclin-Dependent Kinase Inhibitor” (J Med Chem, 2018) can be followed below.

For test [1], the system named is MIA PaCa-2. As to the kind of experiment: Induction of apoptosis in human MIAPaCa2 cells at 2 uM after 24 hrs by propidium iodide staining-based flow cytometric method relative to control. The test is classed as functional.
Test [2] has as its system MIA PaCa-2. As to the kind of experiment: Cell cycle arrest in human MIAPaCa2 cells assessed as accumulation at G1 phase at 2 uM after 24 hrs by propidium iodide staining-based flow cytometric method (reference value: 36%). The test is classed as functional. A general note: A flow cytometer gives signals particle by particle.
Test [3] has as its system MIA PaCa-2. Description: Cell cycle arrest in human MIAPaCa2 cells assessed as accumulation at S phase at 2 uM after 24 hrs by propidium iodide staining-based flow cytometric method (reference value: 33%). The test is classed as functional.
Test [4] has as its system MIA PaCa-2. As to the kind of experiment: Cell cycle arrest in human MIAPaCa2 cells assessed as accumulation at G2 phase at 2 uM after 24 hrs by propidium iodide staining-based flow cytometric method (reference value: 30%). The test is classed as functional.
The target in the next test is CDK9/cyclin T1 (Homo sapiens, UniProt P50750). Description: Inhibition of CDK9/cyclin T1 (unknown origin) using YSPTSPSYSPTSPSYSPTSPKKK as substrate after 30 mins in presence of [33P]-gamma-ATP by filter binding assay. Type of test: protein-complex assay.
Sequence of CDK9/cyclin T1 (O60563 whole entry): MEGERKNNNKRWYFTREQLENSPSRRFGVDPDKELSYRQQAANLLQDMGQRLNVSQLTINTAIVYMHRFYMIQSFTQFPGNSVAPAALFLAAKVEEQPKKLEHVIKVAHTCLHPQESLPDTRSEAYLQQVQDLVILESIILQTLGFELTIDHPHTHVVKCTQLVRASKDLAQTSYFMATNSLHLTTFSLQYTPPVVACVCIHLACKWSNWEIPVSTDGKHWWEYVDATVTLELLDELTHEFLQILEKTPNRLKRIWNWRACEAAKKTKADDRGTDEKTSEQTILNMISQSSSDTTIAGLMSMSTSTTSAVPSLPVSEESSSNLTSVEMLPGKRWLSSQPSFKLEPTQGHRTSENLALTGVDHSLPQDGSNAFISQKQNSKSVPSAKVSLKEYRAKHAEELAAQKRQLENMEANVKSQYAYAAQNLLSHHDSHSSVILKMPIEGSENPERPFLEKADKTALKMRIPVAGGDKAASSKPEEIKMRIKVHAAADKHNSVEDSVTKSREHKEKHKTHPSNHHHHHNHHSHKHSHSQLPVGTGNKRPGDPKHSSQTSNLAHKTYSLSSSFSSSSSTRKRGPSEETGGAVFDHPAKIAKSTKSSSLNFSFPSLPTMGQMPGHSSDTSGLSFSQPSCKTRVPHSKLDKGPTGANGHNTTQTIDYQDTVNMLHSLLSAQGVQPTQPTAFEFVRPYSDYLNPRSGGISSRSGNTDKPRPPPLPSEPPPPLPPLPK
Sequence of CDK9/cyclin T1 (P50750 whole entry): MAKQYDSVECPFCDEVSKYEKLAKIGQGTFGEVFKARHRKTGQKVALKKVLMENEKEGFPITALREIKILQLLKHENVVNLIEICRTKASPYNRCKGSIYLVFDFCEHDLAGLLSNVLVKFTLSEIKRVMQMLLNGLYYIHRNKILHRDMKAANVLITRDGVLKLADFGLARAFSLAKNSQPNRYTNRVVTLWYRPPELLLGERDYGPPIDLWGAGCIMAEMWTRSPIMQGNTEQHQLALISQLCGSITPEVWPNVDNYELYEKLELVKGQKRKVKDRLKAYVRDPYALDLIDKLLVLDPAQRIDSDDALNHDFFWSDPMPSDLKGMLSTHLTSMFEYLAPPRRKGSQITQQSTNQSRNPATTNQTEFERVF
Test [5] relates to PC-3. As to the kind of experiment: Growth inhibition of human PC3 cells after 48 hrs by MTT assay. The test is classed as functional. As to conditions: PC-3, 48 h. The procedure, abridged:
(§1)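 Cancer cell lines sourced from the National Cancer Institute (USA). Cells kept in appropriate growth medium at 37 °C, 95% humidity, 5% CO2. Antiproliferation read by tetrazolium (MTT) assay. GI50 values were determined only for compounds selected after an initial single-concentration screen.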
On the technique in general: Tetrazolium dyes change colour on reduction, which living cells bring about.

Test [6] relates to Caco-2. Description: Growth inhibition of human Caco2 cells at 10 uM after 48 hrs by MTT assay relative to control. The test is classed as functional. The following applies: Caco-2, 48 h, read-out: GI. The method in brief: (§2)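 Single-concentration primary screen at 10 μM by MTT assay. Cells were NCI-sourced cancer lines grown in appropriate medium at 37 °C, 95% humidity, 5% CO2. Growth inhibition is expressed relative to control.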

The target of test [7] is CDK2/Cyclin A2 (Homo sapiens) (UniProt P24941+P20248). As to the kind of experiment: Inhibition of CDK2/cyclin A (unknown origin) at 0.5 uM using histone H1 as substrate after 30 mins in presence of [33P]-gamma-ATP by filter binding assay relative to control. Type of test: protein-complex assay.
Test [8] concerns the target CDK9/cyclin T1 (Homo sapiens) (UniProt O60563+P50750). As to the kind of experiment: Inhibition of CDK9/cyclin T1 (unknown origin) at 0.5 uM using YSPTSPSYSPTSPSYSPTSPKKK as substrate after 30 mins in presence of [33P]-gamma-ATP by filter binding assay relative to control. Type of test: protein-complex assay.
For a further test, the species on record is Homo sapiens. As to the kind of experiment: Selectivity ratio of IC50 for CDK2/cyclin A (unknown origin) to IC50 for CDK9/cyclin T1 (unknown origin).
In a further test the target is CDK2/Cyclin A2 (Homo sapiens, UniProt P24941). Description: Inhibition of CDK2/cyclin A (unknown origin) using histone H1 as substrate after 30 mins in presence of [33P]-gamma-ATP by filter binding assay. Type of test: protein-complex assay.
Test [9] concerns HL-60. Description: Growth inhibition of human HL60 cells after 48 hrs by MTT assay. The test is classed as functional. As to conditions: HL-60, 48 h. The procedure, abridged:
as §1

The test system of test [10] is Caco-2. As to the kind of experiment: Growth inhibition of human Caco2 cells after 48 hrs by MTT assay. The test is classed as functional. As to conditions: Caco-2, 48 h. The procedure, abridged:
as §1

In test [11] the test system is MCF7. As to the kind of experiment: Growth inhibition of human MCF7 cells at 10 uM after 48 hrs by MTT assay relative to control. The test is classed as functional. The following applies: MCF7, 48 h, read-out: GI. The method in brief: as §2
Test [12] concerns MCF7. Description: Growth inhibition of human MCF7 cells after 48 hrs by MTT assay. The following applies: MCF7, 48 h. Type of test: functional. The procedure, abridged:
as §1

The test system of test [13] is PC-3. As to the kind of experiment: Growth inhibition of human PC3 cells at 10 uM after 48 hrs by MTT assay relative to control. The test is classed as functional. The following applies: PC-3, 48 h, read-out: GI. The procedure, abridged: as §2
In test [14] the test system is MIA PaCa-2. As to the kind of experiment: Growth inhibition of human MIAPaCa2 cells at 10 uM after 48 hrs by MTT assay relative to control. The test is classed as functional. The following applies: MIA PaCa-2, 48 h, read-out: GI. The method in brief:
as §2

Test [15] concerns HL-60. As to the kind of experiment: Growth inhibition of human HL60 cells at 10 uM after 48 hrs by MTT assay relative to control. The following applies: HL-60, 48 h, read-out: GI. The test is classed as functional. The method in brief:
as §2

In test [16] the test system is MIA PaCa-2. Description: Growth inhibition of human MIAPaCa2 cells after 48 hrs by MTT assay. The test is classed as functional. The following applies: MIA PaCa-2, 48 h. The procedure, abridged: as §1

Molecules are shown by their SMILES.

For `CC[C@@]1(O)C(=O)OCc2c1cc1n(c2=O)Cc2cc3ccccc3nc2-1` [CAMPTOTHECIN], the Activity in the test on MIA PaCa-2 [1] is reported as 3.3%; in the test with MIA PaCa-2 [2], 42%; in the test on MIA PaCa-2 [3], 26%; with MIA PaCa-2 [4], 31%.
On to `CN1CC[C@H](c2c(O)cc(O)c3c(=O)cc(/C=C/c4ccccc4Cl)oc23)[C@H](O)C1`, for which the IC50 on CDK9/cyclin T1 was determined as 0.16 µM; at CDK2/Cyclin A2 it was 1.41 µM. Besides, the GI50 in the test with PC-3 [5] amounted to 17 µM; in the test with HL-60 [9], 9 µM; with Caco-2 [10] it was 9 µM; in the test with MCF7 [12], 9 µM; in the test with MIA PaCa-2 [16], 8 µM. For the same compound, the inhibition of growth at 10 µM is 65% in the test with Caco-2 [6]; 63% with MCF7 [11]; 22% in the test on PC-3 [13]; 59% in the test with MIA PaCa-2 [14]; 61% with HL-60 [15]. The inhibition in test [7] came to 10%; in [8] it was 75%. For the same compound, the Ratio IC50 in the test filed under Homo sapiens was found to be 10.

One may read the IC50 as the concentration that inhibits the measured activity by half. As a reminder, the GI50 is the concentration that inhibits growth by half. Read a high GI50 as less potent growth inhibition. For orientation: inhibition means how much of the control response was suppressed.
